Holding throughout (format): functional
One test addresses T1, Glucocorticoid receptor (Homo sapiens, UniProt P04150).
T1 sequence (P04150 whole entry): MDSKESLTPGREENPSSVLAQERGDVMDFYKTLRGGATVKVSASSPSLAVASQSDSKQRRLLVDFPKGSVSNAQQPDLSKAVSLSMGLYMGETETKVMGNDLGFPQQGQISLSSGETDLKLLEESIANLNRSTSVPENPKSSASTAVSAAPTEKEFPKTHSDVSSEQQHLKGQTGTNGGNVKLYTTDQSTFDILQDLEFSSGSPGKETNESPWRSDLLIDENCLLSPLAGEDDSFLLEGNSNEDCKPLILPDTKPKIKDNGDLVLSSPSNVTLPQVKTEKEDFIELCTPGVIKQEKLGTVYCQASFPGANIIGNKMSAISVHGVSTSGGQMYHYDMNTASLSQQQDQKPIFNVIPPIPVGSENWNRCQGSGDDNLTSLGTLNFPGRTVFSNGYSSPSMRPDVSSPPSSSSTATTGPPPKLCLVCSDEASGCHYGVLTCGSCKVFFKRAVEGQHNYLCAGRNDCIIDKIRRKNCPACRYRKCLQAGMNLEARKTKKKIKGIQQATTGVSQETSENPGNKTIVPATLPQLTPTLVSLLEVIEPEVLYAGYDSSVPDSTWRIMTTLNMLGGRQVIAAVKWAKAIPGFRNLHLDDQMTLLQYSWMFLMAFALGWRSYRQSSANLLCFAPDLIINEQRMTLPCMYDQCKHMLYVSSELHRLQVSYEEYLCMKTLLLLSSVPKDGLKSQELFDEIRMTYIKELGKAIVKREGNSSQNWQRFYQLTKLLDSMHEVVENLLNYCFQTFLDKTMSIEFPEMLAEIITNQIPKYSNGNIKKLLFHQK
The experiment in a line: Antagonist activity against the Glucocorticoid Receptor (GR).

Test [1] has as its target T2, Mineralocorticoid receptor (Homo sapiens, UniProt P08235).
T2 sequence (P08235 whole entry): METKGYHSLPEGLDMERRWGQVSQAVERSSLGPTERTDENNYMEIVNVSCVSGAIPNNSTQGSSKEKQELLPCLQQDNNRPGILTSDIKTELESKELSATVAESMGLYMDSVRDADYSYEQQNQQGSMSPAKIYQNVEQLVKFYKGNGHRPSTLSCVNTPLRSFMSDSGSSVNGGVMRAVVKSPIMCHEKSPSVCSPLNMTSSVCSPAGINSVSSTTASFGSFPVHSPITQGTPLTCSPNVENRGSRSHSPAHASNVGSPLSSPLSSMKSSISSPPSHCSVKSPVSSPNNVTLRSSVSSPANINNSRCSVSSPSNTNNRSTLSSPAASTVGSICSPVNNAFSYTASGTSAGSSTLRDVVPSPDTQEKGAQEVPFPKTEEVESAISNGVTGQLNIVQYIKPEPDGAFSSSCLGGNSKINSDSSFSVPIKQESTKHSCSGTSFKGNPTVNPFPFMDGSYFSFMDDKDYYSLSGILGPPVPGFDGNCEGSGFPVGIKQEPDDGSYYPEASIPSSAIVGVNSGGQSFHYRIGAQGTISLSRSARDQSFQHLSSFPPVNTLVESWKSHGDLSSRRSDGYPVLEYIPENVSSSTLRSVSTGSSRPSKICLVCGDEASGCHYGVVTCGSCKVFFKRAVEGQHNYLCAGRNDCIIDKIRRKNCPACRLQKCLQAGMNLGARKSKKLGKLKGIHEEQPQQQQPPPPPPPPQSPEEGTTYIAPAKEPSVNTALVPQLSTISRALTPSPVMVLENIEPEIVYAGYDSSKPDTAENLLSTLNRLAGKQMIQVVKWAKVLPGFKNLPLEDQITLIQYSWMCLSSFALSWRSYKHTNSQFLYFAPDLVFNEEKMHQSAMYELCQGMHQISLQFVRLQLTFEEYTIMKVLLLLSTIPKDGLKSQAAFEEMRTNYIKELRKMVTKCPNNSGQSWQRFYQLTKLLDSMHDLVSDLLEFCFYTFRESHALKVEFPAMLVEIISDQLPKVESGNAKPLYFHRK
The test can be described thus: Antagonist activity against the Mineralocorticoid Receptor (MR).

Another test has as its target T3, Progesterone receptor (Homo sapiens, UniProt P06401).
T3 sequence (P06401 whole entry): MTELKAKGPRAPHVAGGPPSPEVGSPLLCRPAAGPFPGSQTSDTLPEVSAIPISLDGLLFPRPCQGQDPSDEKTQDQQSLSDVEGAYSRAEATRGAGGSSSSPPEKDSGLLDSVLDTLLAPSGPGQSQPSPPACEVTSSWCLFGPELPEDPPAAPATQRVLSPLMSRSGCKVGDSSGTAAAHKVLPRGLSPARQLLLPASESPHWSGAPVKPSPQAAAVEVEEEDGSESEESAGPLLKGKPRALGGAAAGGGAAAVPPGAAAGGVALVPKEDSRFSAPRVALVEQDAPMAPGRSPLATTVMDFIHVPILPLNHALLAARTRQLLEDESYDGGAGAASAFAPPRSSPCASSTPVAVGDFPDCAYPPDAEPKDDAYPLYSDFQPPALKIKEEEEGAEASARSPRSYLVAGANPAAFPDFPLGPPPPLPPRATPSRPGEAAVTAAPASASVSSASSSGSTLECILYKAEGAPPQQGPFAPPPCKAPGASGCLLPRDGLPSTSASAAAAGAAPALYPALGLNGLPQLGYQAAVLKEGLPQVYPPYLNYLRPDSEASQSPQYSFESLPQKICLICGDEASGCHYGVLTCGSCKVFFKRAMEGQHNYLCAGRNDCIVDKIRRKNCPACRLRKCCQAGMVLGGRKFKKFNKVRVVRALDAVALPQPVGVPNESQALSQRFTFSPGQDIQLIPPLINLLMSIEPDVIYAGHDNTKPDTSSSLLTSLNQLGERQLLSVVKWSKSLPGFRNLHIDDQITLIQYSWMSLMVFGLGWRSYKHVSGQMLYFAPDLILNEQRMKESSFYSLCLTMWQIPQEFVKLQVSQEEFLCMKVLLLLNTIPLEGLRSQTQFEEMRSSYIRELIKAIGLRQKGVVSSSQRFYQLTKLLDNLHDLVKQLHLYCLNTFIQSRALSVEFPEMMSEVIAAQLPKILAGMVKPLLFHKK
The test can be described thus: Antagonist activity against the Progesterone Receptor (PR). Put shortly: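 Antagonism run in CV-1 cells co-transfected with hPR and PRE-luciferase plasmids, with luciferase read-out; IC50 taken as the mean of at least duplicate determinations.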

Consider four molecules from ChEMBL document CHEMBL1135816, “6-Aryl-1,4-dihydro-benzo[d][1,3]oxazin- 2-ones: a novel class of potent, selective, and orally active nonsteroidal progesterone receptor antagonists” (J Med Chem, 2002).

As a reminder, the IC50 is the concentration at which inhibition is half-maximal. Read a high IC50 as lower potency. With `CC1(C)OC(=O)Nc2ccc(-c3ccc(F)c(Cl)c3)cc21`, the IC50 on Glucocorticoid receptor is 2580 nM; in test [1] it was 2490 nM.

Turning to `CC1(C)OC(=O)Nc2ccc(-c3cc(F)cc(C#N)c3)cc21`, the IC50 on Progesterone receptor is 15.9 nM; against Glucocorticoid receptor, 1760 nM; in test [1] it was 2370 nM.

Turning to `CC1(C)OC(=O)Nc2ccc(-c3csc(C#N)c3)cc21`, the concentration for half-maximal inhibition (IC50) against Progesterone receptor came out at 6.7 nM; against Glucocorticoid receptor it was 1860 nM; in test [1], 1390 nM.

Turning to `CC1(C)OC(=O)Nc2ccc(-c3coc(C#N)c3)cc21`, the IC50 is 40.2 nM at Progesterone receptor, above 10000 nM against Glucocorticoid receptor and above 10000 nM in test [1].
